“Also recorded” adds a separate entry of the source.

The values that follow come from PMC4636435 (Cell host & microbe, 2015).

The test system of one data set is cathelicidin. Particulars: human cells; ref Liu et al., 2006; cited from earlier work.
The subject of another data set is wild-type and Δemm1 GAS. The data set can be described thus: Resistance of wild-type and Δemm1 GAS to antimicrobial peptides. It is filed as cell-based, Streptococcus pyogenes (group A Streptococcus). Particulars: serum-free DMEM with 10% THB, 24 h; for M1-dependent protection of GAS from killing by the peptide: wild-type vs. Δemm1 GAS. The procedure, abridged: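 GAS M1T1 5448 and isogenic Δemm1 were grown overnight at 37°C, diluted 1:40 in Todd-Hewitt broth, grown statically at 37°C to OD600 0.400, then PBS-washed. 2×10^5 bacteria in serum-free DMEM with phenol red and 10% THB were exposed to cathelicidin- or defensin-family peptides. MIC was the lowest concentration preventing growth after 24 h. Means ± s.d., n=3; ≥3 independent experiments.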

The test system of another data set is human neutrophils. The data set can be described thus: Neutrophil chemotaxis in transwell system. It is filed as cell-based. Particulars: 1 h, 37°C, n=3.
In a further data set the test system is recombinant M1 protein. The data set can be described thus: Pulldown with His-tagged recombinant M1 as bait / blot. It is filed as binding, Streptococcus pyogenes (group A Streptococcus), M1T1.
For data set [1], the target named is LL-37, human cathelicidin antimicrobial peptide (human). The data set can be described thus: SPR. (In general: In SPR one partner is held on a chip, and binding of the other changes the refractive index at the surface.)
The next data set deals with T1, recombinant M49 protein (Streptococcus pyogenes (group A …, UniProt P16947 42-359)).
T1 sequence: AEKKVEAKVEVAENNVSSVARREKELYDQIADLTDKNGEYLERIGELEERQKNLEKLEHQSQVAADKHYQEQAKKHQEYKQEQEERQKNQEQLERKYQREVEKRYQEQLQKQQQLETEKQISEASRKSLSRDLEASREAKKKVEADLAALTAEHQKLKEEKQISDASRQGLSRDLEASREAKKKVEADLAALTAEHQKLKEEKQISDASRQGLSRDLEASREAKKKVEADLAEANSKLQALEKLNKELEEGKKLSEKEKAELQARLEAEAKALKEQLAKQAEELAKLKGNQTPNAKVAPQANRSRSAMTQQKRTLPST
The data set can be described thus: SPR.

The test system of data set [2] is M1T1 GAS, wild-type vs. Δemm1. The data set can be described thus: FACS detection of cathelicidin on bacterial surface. Type of data set: cell-based, Streptococcus pyogenes (group A Streptococcus). To be noted: recombinant hCAP18, wild-type vs. Δemm1, anti-LL-37 antibody.
Another data set concerns M1 protein. The data set can be described thus: SPR. Type of data set: binding, Streptococcus pyogenes (group A Streptococcus), M1T1. Particulars: ratio of Kd M49 vs. M1, SPR.

Regarding `C=C1CC[C@H](O)C/C1=C/C=C1\CCC[C@]2(C)[C@@H]([C@H](C)/C=C/[C@H](C)C(C)C)CC[C@@H]12` [vitamin D], in the data set with cathelicidin, the “induction of cathelicidin expression” value is given as “strongly induces cathelicidin expression”.

Regarding “KR-20: processed form of cathelicidin expressed by keratinocytes in human skin; de novo synthesis (Anaspec) (KRIVQRIKDFLRNLVPRTES)”, in the data set with wild-type and Δemm1 GAS, the “M1-dependent protection of GAS from killing by the peptide” value is “M1 protected GAS from killing”. As for N-formyl-Met-Leu-Phe [fMLP], the “stimulation of neutrophil chemotaxis” value with human neutrophils was “stimulated robust chemotaxis of neutrophils”.

Turning to “mCRAMP: active murine form of cathelicidin; de novo synthesis (Anaspec) (ISRLAGLLRKGGEKIGEKLKKIGQKIKNFFQKLVPQPE)”, the “binding and inhibition by M1 vs. M49” value in the data set on recombinant M1 protein (statement in the in vivo section) is “M1 but not M49 binds and inhibits CRAMP”. Further, the “M1-dependent protection of GAS from killing by the peptide” value with wild-type and Δemm1 GAS was “M1 protected GAS from killing”. As a reminder, the Kd is the concentration at which binding is half-saturated. In data set [1], “recombinant M1 protein (from UniProt Q99XV0) (natural protein)” came in with a dissociation constant Kd of 1.18 µM.

B1: recombinant hCAP18, full-length human cathelicidin (natural protein)
chain: QVLSYKEAVLRAIDGINQRSSDANLYRLLDLDPRPTMDGDPDTPKPVSFTVKETVCPRTTQQSPEDCDFKKDGLVKRCMGTVTLNQARGSFDISCDKDNKRFALLGDFFRKSKEKIGKEFKRIVQRIKDFLRNLVPRTES
As for B1, in the data set with recombinant M49 protein, the Kd came to 9.07 µM.

B2: hCAP18: full-length human cathelicidin precursor, recombinant, expressed from pET28a (protein)
chain: QVLSYKEAVLRAIDGINQRSSDANLYRLLDLDPRPTMDGDPDTPKPVSFTVKETVCPRTTQQSPEDCDFKKDGLVKRCMGTVTLNQARGSFDISCDKDNKRFALLGDFFRKSKEKIGKEFKRIVQRIKDFLRNLVPRTES
modifications: left off: His tag (from the vector pET28a), end not stated, state not stated
For the molecule B2, the “binding to bacterial surface” value in data set [2] was “recombinant hCAP18 bound the GAS surface in an M1-dependent manner; also recorded: Δemm1 GAS binds significantly less hCAP18 than wild-type GAS”. Moreover, the “stronger binding of M1 compared to M49 protein (from Kd)” value in the data set on M1 protein came to 10 fold. Further, the “major cathelicidin form pulled down by M1 from neutrophil lysate” value with recombinant M1 protein (whole lysates from neutrophils, Western blot with anti-LL-37 antibody) is “the major cathelicidin form detected was uncleaved hCAP18”. Moreover, the antimicrobial activity entry with wild-type and Δemm1 GAS (wild-type and Δemm1 GAS) is on record as “lacked antimicrobial activity”.

B3: recombinant M49 protein (natural protein)
chain: AEKKVEAKVEVAENNVSSVARREKELYDQIADLTDKNGEYLERIGELEERQKNLEKLEHQSQVAADKHYQEQAKKHQEYKQEQEERQKNQEQLERKYQREVEKRYQEQLQKQQQLETEKQISEASRKSLSRDLEASREAKKKVEADLAALTAEHQKLKEEKQISDASRQGLSRDLEASREAKKKVEADLAALTAEHQKLKEEKQISDASRQGLSRDLEASREAKKKVEADLAEANSKLQALEKLNKELEEGKKLSEKEKAELQARLEAEAKALKEQLAKQAEELAKLKGNQTPNAKVAPQANRSRSAMTQQKRTLPST
Molecule B3 displayed a dissociation constant Kd in data set [1] of 62.7 µM.
